Screening data (PubChem)
NRP1-CendR mod: modulators of CendR peptide binding to NRP-1, primary screen, biochemical, fluorescence polarization, uHTS; Neuropilin-1 (Homo sapiens), O14786; 0.85% of 360,000 active; inhibition, % at 25 µM; AID 602438, 2012; FAM-RPARPAR peptide binding to NRP-1;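 active = inhibition or corrected inhibition above about 18%, plus a signal ratio from 0.5 to 1.5, limit read from the data, passing the limit was not always enough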
SENP8 block-1: human SENP8 protease inhibitors, primary screen, biochemical, fluorescence, Nedd8 protein substrate, uHTS. 0.64% of 360,000 active. inhibition, % at 20 µM. AID 602440, 2012. recombinant SENP8. Sentrin-specific protease 8 (Homo sapiens), Q96LD8; in the data active = inhibition mostly above about 40%, no sharp cut-off; inactive = mostly below about 27%
Target sequence (Q96LD8 whole entry, looked up): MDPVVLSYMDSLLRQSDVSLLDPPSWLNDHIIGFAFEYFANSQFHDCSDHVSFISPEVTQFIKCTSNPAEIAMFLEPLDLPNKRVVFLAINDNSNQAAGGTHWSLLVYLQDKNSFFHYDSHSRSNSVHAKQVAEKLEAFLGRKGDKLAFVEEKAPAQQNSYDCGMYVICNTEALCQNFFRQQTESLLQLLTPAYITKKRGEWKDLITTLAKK
SENP6 block: SENP6 protease inhibitors, primary screen, biochemical, luminescence, uHTS | inhibition, % at 10 µM | 1.8% of 330,000 active | AID 2599, 2010 | Sentrin-specific protease 6 (Homo sapiens), Q9GZR1 | Recombinant SENP6 catalytic domain, aminoluciferin luminescence;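 active = inhibition above about 50% at the single tested dose, limit read from the data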;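 also: plate controls were DMSO wells with enzyme for no effect and DMSO wells lacking enzyme for full effect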
SENP1 FRET inh: human SENP1 catalytic domain inhibitors, primary screen, biochemical, FRET, uHTS | recombinant SENP1 catalytic domain, CyPet-SUMO1-YPet FRET cleavage | inhibition, % at 10 µM | 0.21% of 360,000 active | AID 624204, 2012;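 active = inhibition at least 30% at 10 µM, raw YFP signal under a set limit, fluorescence ratio 0.5 to 1.5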;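 also: 0% = enzyme with DMSO and 100% = no enzyme wells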
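system = hSENP1 catalytic domain, recombinant | reagent = SFCypet-SUMO1-SFYpet substrate at 25 nM | doses = one dose per compound, 10 µM, 0.5% DMSO | incubation = enzyme reaction for 50 min at room temperature, dark | measured by = FRET, CFP and YFP emission | controls = no-enzyme low, enzyme-DMSO high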
SENP7 inh: SENP7 protease inhibitors, primary screen, biochemical, luminescence, uHTS; recombinant SENP7, Z-RLRGG-aminoluciferin luminescence, 40 min; inhibition, % at 5 µM; 1.5% of 330,000 active;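 active = inhibition above about 50% at the single test dose, limit read from the data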;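 also: plate controls were DMSO with enzyme for no effect and no enzyme buffer wells for full effect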
Target sequence (Q9BQF6 706-1050 limits assumed): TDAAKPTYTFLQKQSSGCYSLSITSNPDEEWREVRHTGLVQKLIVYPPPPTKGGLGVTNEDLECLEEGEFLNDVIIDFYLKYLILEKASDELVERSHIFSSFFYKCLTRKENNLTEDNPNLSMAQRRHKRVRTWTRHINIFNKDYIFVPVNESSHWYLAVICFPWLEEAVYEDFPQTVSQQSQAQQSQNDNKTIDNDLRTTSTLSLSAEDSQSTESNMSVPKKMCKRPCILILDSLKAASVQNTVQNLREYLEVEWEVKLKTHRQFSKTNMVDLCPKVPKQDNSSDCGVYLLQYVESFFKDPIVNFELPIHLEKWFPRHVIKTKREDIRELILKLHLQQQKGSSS
SENP8 block-2: SENP8 protease inhibitors, primary screen, biochemical, luminescence; purified SENP8, Z-RLRGG-aminoluciferin cleavage; inhibition, % at 10 µM; 1.2% of 330,000 active; AID 2540, 2010; in the data active = inhibition above about 50%
SENP8 conf: human SENP8 protease inhibitors, confirmation, biochemical, Nedd8 protein substrate, single concentration. shares compounds with SENP8 block-1. purified SENP8, Nedd8-AMC/pro-Nedd8 cleavage fluorescence, 30 min. inhibition, % at 25 µM. 15% of 1,400 active; in the data active = inhibition mostly above about 39%, no sharp cut-off; inactive = mostly below about 34%
* marks the source's active call; other numbers are inactive results; · = no result shown. Shown are actives, neighbours in structure and some others; about 3.3% of the full set was active somewhere.

SMILES	NRP1-CendR mod	SENP8 block-1	SENP6 block	SENP1 FRET inh	SENP7 inh	SENP8 block-2	SENP8 conf
CCC(=O)OCOc1ccc(/C=C2/CCC(CN(C)C)C2=O)cc1 (configuration not stated)	-3	16	·	1	·	·	·
CC1(c2ccccc2)CC(C)(C)n2c(O)c(C3=NC(=S)NC3=O)c3cccc1c32 (configuration not stated)	26*	50*	-7	2	3	-1	16
Cc1cccc(NC(=O)CCS(=O)(=O)c2cccc3nsnc23)c1C	-13	41*	-10	3	6	6	15
CC1(C(=O)NS(=O)(=O)c2cccc(OC(F)F)c2)CCN1C(=O)C/C=C/c1ccccc1 (configuration not stated)	12	8	·	-1	·	·	·
COC(=O)/C=C1\OC(C2CC2)c2ccccc21 (configuration not stated)	-1	15	·	2	·	·	·
COC(=O)/C(=C/Nc1ccc(O)cc1)[N+](=O)[O-]	-13	74*	-6	1	18	-31	17
COc1cccc(C#CC2=CC(=O)CC(C)(C)C2)c1	-7	-4	·	-1	·	·	·
O=[N+]([O-])c1cc(C(F)(F)F)cc([N+](=O)[O-])c1NN=C1CCCCC1	-2	42*	4	5	6	-4	9
COc1ccc(C/C(N)=N/OC(=O)c2cccs2)cc1	-13	6	-4	2	0	-3	·
CC1=NN(c2cccc(Cl)c2)C(=O)C1	-5	64*	-5	3	20	7	55*
Cc1nc(C)n(C)c(=O)c1-c1ccccc1	12	40*	-21	0	-6	-8	5
Cc1ccc(C(=O)NCC(=O)OCC(=O)N(CC(C)C)c2c(N)n(Cc3ccccc3)c(=O)[nH]c2=O)cc1	-4	32*	3	1	7	-1	27
COC(=O)c1ccc(NC(=O)CN(c2ccc(OC)cc2)S(C)(=O)=O)cc1	-3	41*	2	4	8	2	17
CCOC(=O)C1(C)CCN1C(=O)c1ccc(C(F)(F)F)cc1 (configuration not stated)	0	14	·	-1	·	·	·
COc1ccc([N+](=O)[O-])cc1NC(=O)C(C)N1CCN(C(=O)c2ccco2)CC1 (configuration not stated)	-4	38*	-13	1	-9	0	16
O=C(O)c1cc(O)c2c(c1)[C@H]([C@H]1c3cc(C(=O)O)cc(O)c3C(=O)c3c(O[C@@H]4O[C@H](CO)[C@@H](O)[C@H](O)[C@H]4O)cccc31)c1cccc(OC3O[C@H](CO)[C@@H](O)[C@H](O)[C@H]3O)c1C2=O (some centres not stated)	-14	10	-70	27	-56	23	·
Cc1noc(C)c1NC(=O)N(C)C[C@H]1Oc2c(NC(=O)c3ccncc3)cccc2C(=O)N([C@H](C)CO)C[C@@H]1C	-4	6	-18	2	-8	-15	·
COc1ccc(C(=O)COc2ccc(C)cc2NC(C)=O)cc1	7	41*	-2	4	-7	-2	8
CCc1ccc(NC(=O)CSc2nc(C)cs2)cc1	-3	12	·	1	·	·	·
COc1cccc(/C=C2\SC(=S)N(CCCC(=O)N3CCCCC3CCO)C2=O)c1 (configuration not stated)	-10	12	16	2	-3	3	·
CCC(C)NCC(=O)Nc1ccc(-c2nc3cc(NC(=O)CNC(C)CC)ccc3o2)cc1 (configuration not stated)	9	-466	-8	-2	4	-3	·
CCN(CC)c1ccc(N=Cc2c(C)[nH]c3ccccc23)cc1	-18	60*	11	-12	0	-10	8
CCOC(=O)[C@]12CCC=C1N(Cc1ccc(Cl)cc1Cl)C(=O)[C@H](CC(=O)NCc1ccccc1)C2	13	16	·	2	·	·	·
Cc1cc(C)n(-c2cc(N3CCN(C(=O)c4ccc(C(C)(C)C)cc4)CC3)ccc2[N+](=O)[O-])n1	-7	45*	-12	2	0	-1	22
Cc1ccc2nc(N/C(=N/S(=O)(=O)c3ccc(F)cc3)c3ccccc3)sc2c1	3	-37	8	1	4	0	·
SMILES	NRP1-CendR mod	SENP8 block-1	SENP6 block	SENP1 FRET inh	SENP7 inh	SENP8 block-2	SENP8 conf
CCN1C(=O)C(CC(=O)NCCc2ccccc2)N(NC(=O)c2ccc(Br)cc2)C1=S (configuration not stated)	-13	9	·	3	·	·	·
O=C(CN(C1CCCCC1)S(=O)(=O)c1ccc(F)cc1)NCC1CCCO1 (configuration not stated)	0	46*	·	0	·	·	23
COc1ccc(NC(=O)C2(C)CCN2C(=O)c2ccc(C(C)(C)C)cc2)cc1OC (configuration not stated)	17	16	·	0	·	·	·
COc1ccc(NC(=O)N(C)C[C@@H]2Oc3cc(C#CCN(C)C)ccc3S(=O)(=O)N([C@H](C)CO)C[C@H]2C)cc1	-4	-3	·	-2	·	·	·
COc1ccccc1CNS(=O)(=O)c1cc(CN2C(=O)c3cccnc3C2=O)ccc1OC	7	7	5	-1	-1	-8	·
CC(NC(=O)COC(=O)c1ccc([N+](=O)[O-])o1)c1ccccc1 (configuration not stated)	0	57*	8	4	8	11	88*
N#C/C(=C/c1ccc(-c2cc(C(=O)O)cc(C(=O)O)c2)o1)c1nc2ccccc2s1	·	·	-19	·	3	3	·
COC(=O)CCC(=O)OC1(C)C(=O)C=C2C=C(C3CC3)N(Cc3ccc(OC)cc3)C=C2C1=O (configuration not stated)	8	-72	5	-39	8	1	·
COc1cc(SC#N)ccc1N=Cc1c(C)[nH]n(-c2ccc(Cl)cc2)c1=O	-29	61*	8	65	-2	-14	12
O=C(NC(CSSCC(NC(=O)c1ccccc1)C(=O)O)C(=O)O)c1ccccc1 (configuration not stated)	8	63*	-14	3	9	-12	11
CCCCOCCCNC(=O)C[C@@H]1C[C@@]2(C(=O)OCC)CCC=C2N(Cc2ccccc2)C1=O	3	4	·	-4	·	·	·
O=C(O)C=C(Br)Br	-1	46*	-4	2	4	-6	21
Cc1ccc(C)c(Nc2c([N+](=O)[O-])cc(C(=O)N3CC(=O)Nc4ccccc43)cc2[N+](=O)[O-])c1	24	60*	-6	2	0	-7	20
O=C1CCC[C@H]2c3[nH]c4ccccc4c3CCN12	8	68*	-10	-2	7	3	6
CCOC(=O)c1cccc(N2C(=O)C3C4C=CC(CC4)C3C2=O)c1 (configuration not stated)	8	12	-17	-2	-7	20	·
CC(=O)N1CCN(C(=O)c2cccc(NS(=O)(=O)c3ccc(Br)cc3)c2)CC1	3	1	-13	-1	6	-12	·
CC(O)(c1cccc(F)c1)c1nc(-c2cnc3ccccc3c2)cs1 (configuration not stated)	-9	-31	·	2	·	·	·
O=C(COC(=O)c1ccc([N+](=O)[O-])o1)NCc1ccc2c(c1)OCO2	-1	41*	20	2	-1	6	76*
CCOc1ccc(OCCSc2nc3ccccc3o2)cc1	0	47*	-8	3	1	3	1
